Measurements gathered from unrelated publications.
Protocols differ between the studies behind these lines.
Target: Calcium/calmodulin-dependent protein kinase type II subunit alpha (CAMK2A, Homo sapiens, UniProt Q9UQM7)

C=CC(=O)N1CCC([C@@H]2CCNc3c(C(N)=O)c(-c4ccc(Oc5ccccc5)cc4)nn32)CC1
inhibition (enzyme activity; inhibitor; 1 µM): 0%

COc1ccc2[nH]c3c4[nH]c5ccc(OC)cc5c4c4c(c3c2c1)C(=O)NC4=O
remaining binding (binding; 1 µM): 70%

CCCCCCCCCCCO
inhibition (enzyme activity; inhibitor; 10 µM): -20%

C[C@H]1CC[C@H](n2c3cnccc3c3cnc(Nc4ccc5c(n4)CCN(C(=O)CO)C5)nc32)CC1
remaining signal (cell-free assay; 1 µM): 33%

COc1ccc2oc(-c3ccc4nc(N)oc4c3)c/c(=N\c3ccccc3NC(=O)CCN)c2c1
remaining binding (binding; 1 µM): 93%

CCCCCCCCCCCCCCCCCCCCCCO
inhibition (enzyme activity; inhibitor; 10 µM): -5%

CC(C)S(=O)(=O)c1ccc2nccc(Nc3ccc4sc(C5CCCC5)nc4c3)c2c1
activity vs control (enzyme activity; inhibitor; 1 µM): 104%

C1=C/COCc2cc(ccc2OCCN2CCCC2)Nc2nccc(n2)-c2cccc(c2)COC/1
remaining binding (binding; 0.1 µM): 91%

CCCCC(=O)Nc1ccc(-c2ccc3ncn(CCC)c(=O)c3c2)cn1
remaining binding (binding; competition with immobilised ligand; 0.5 µM): 100%

CO[C@@H]1[C@H](N(C)C(=O)c2ccccc2)C[C@H]2O[C@]1(C)n1c3ccccc3c3c4c(c5c6ccccc6n2c5c31)C(=O)NC4
inhibition (enzyme activity; inhibitor; 1 µM): 94%
